Most compounds without a hit are left out; they make up all but 2.6% or so of the library.
esBAF inh: Bmi1 luciferase reporter increase in mESCs, primary screen, esBAF inhibitor project, mouse ES cells, Bmi1 luciferase knock-in, single point; 24 h; 100% = twice the neutral-well signal; reporter increase, % at 12.5 µM; 350,000 compounds, 2% hits; in the data active = activation above about 40%;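 also: a rise in the Bmi1 reporter signal indicates esBAF inhibition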
ASAP1 GAP inh: inhibitors of human ASAP1 ArfGAP activity, primary screen, biochemical, fluorescence polarization | ASAP1-stimulated ARF1 GTP hydrolysis, GDP FP detection | 360,000 compounds, 0.19% hits | inhibition, % at 16.5 µM | Arf-GAP with SH3 domain, ANK repeat and PH domain-containing protein 1 (Homo sapiens), …; in the data active = inhibition above about 25%
Target sequence (Q9ULH1 325-724 limits assumed): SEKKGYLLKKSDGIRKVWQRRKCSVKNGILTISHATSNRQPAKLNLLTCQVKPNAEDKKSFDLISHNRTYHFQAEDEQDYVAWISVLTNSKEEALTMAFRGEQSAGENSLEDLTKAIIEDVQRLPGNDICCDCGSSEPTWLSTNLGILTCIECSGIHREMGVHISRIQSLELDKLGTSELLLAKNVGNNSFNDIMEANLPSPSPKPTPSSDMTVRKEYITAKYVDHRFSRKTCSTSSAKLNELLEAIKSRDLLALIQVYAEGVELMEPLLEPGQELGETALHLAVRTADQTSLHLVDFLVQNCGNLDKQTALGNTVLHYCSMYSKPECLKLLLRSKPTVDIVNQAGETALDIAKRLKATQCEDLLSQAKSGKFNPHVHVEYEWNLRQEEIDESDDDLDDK
ARFGAP1 inh: inhibitors of rat ARFGAP1 GAP activity, primary screen, biochemical, fluorescence polarization, GDP tracer | ADP-ribosylation factor GTPase-activating protein 1 (Rattus norvegicus), Q62848 | inhibition, % at 16.5 µM | AID 651572, 2012 | 360,000 compounds, 0.26% hits | Arfgap1-stimulated ARF1 GTP hydrolysis, GDP FP detection;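 active = inhibition above a per-plate limit, mean inhibition of low control wells plus 3 SD, cut at about 25% in these data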
Target sequence (Q62848 1-136 limits assumed): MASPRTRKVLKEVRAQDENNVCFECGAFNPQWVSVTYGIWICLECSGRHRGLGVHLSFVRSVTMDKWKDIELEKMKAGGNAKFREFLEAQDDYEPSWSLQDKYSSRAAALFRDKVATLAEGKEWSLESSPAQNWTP
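Material: truncated rat Arfgap1 GAP domain; Incubation: compound-enzyme preincubation 20 min, reaction 120 min, detection 60 min, 25 °C; Read-out: percent inhibition of Arfgap1-stimulated GTP hydrolysis; Technique: FP, GDP Alexa 633 tracer displaced from anti-GDP antibody, 620/688 nm; Controls: No-Arfgap1 wells (100%) versus DMSO full-reaction wells (0%); Replication: single well per compound.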
SMARCA2 act: SMARCA2 (BRM) function activators, primary screen, cell-based, luminescence, high throughput | 370,000 compounds, 1% hits | AID 652017, 2013 | MG213 cells, MMTV-luciferase reporter, dexamethasone, overnight | activation, % at 9.1 µM; in the data active = activation above about 7.8%
SMARCA2 conf: SMARCA2 (BRM) function activators, confirmation, cell-based, luminescence, triplicate. shares compounds with SMARCA2 act. MG213 cells, MMTV-luciferase with dexamethasone, overnight; MG213 cells expressing E1A, Rb sequestered; DMSO wells 0%, reference activator 100%. activation, % at 9.1 µM. 3,500 compounds, 30% hits. AID 652260, 2013;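 active = activation above its plate's cutoff, the mean activation of tested wells plus 3 SD, cut at about 7.9% in these data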
VP16 Luc act: GAL4-VP16 luciferase reporter activation, counter-screen for SMARCA2 (BRM) activator project, cell-based, pG5luc, luminescence, high throughput; shares compounds with SMARCA2 act; HEK293 GAL4-VP16 pG5luc reporter; scaled: DMSO wells 0%, SAHA wells 100%; activation, % at 9.1 µM; 3,500 compounds, 41% hits; AID 686939, 2013;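 active = activation above the solvent-only control well mean plus 3 SD, averaged across control plates, cut at about 5.2% in these data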
Of the large screens only hits and unclear results are named; the others gave an inactive call (follow-up assays come after a bar, where shown); ! = a repeat was not active.

Cc1ccc(C)c(S(=O)(=O)N2CCN(c3nc(CN4CCOCC4)nc4sc(C)c(C)c34)CC2)c1	SMARCA2 act 9.1 | SMARCA2 conf inactive | VP16 Luc act inactive
O=C(CC1CC1)Nc1ccc2c(c1)[C@H]1C[C@H](CC(=O)N3CCOCC3)O[C@H](CO)[C@H]1O2	none (no result: ASAP1 GAP inh, ARFGAP1 inh, SMARCA2 act)
CCCC#Cc1cnc2c(c1)C(=O)N([C@H](C)CO)C[C@@H](C)[C@H](CN(C)C(=O)NCCC)O2	none (no result: ASAP1 GAP inh, ARFGAP1 inh, SMARCA2 act)
N#Cc1ccc(CSc2nnc(Nc3ccccc3)s2)cc1	none
COc1cccc(NC(=O)Nc2nnc(N3C(C)CCCC3C)s2)c1 (stereo not drawn)	none
O=C(CSc1nnc(-c2cccnc2)o1)Nc1ccc(F)cc1	none
Cc1ccc(NC(=O)Nc2ccc3c(c2)nc(C)n3C)cc1	none (no result: esBAF inh)
c1ccc(Nc2nc3ccccc3o2)cc1	SMARCA2 act 13 | SMARCA2 conf inactive | VP16 Luc act 8.4
COc1cc(O)c2c(=O)c(-c3ccc(O[C@@H]4O[C@H](CO)[C@@H](O)[C@H](O)[C@H]4O)cc3)coc2c1	SMARCA2 act 8.8 | SMARCA2 conf 13 | VP16 Luc act 9.1
COc1ccc(CCNC(=O)c2ccc(SC)cc2OC)cc1	none (no result: esBAF inh)
Cc1ccc(/C=C/C(=O)Nc2ccc(Oc3ccccc3)cc2)o1	none (no result: esBAF inh)
CC1CCCCN1C(=O)CSc1nnc(-c2ccccc2O)o1 (stereo not drawn)	SMARCA2 act 8.9 | SMARCA2 conf inactive | VP16 Luc act 10
CCc1ccccc1OCC(=O)OCC(=O)Nc1cc(C)on1	SMARCA2 act 8.3 | SMARCA2 conf inactive | VP16 Luc act inactive
Brc1ccc(-c2nnc(-c3ccccc3Br)o2)cc1	SMARCA2 act 8.4 | SMARCA2 conf inactive | VP16 Luc act 12.6
O=C1/C(=C/c2cccs2)Cc2ccccc21	SMARCA2 act 9.6 | SMARCA2 conf 8.3 | VP16 Luc act inactive
COc1ccc(C2=Nc3ccccc3N(C(=O)c3ccncc3)C2C(=O)NC(C)(C)C)cc1 (stereo not drawn)	SMARCA2 act 16 (no result: esBAF inh) | SMARCA2 conf inactive | VP16 Luc act inactive
Oc1ccc(Br)cc1-c1cc(-c2ccccc2)n[nH]1	none (no result: esBAF inh)
C=CCNC(=O)c1ccc2c3n(nc2c1)-c1ccccc1CO3	none
O=C(N[C@H]1CC[C@H](CCn2cc(-c3ccccn3)nn2)O[C@@H]1CO)c1ccccc1	none (no result: ASAP1 GAP inh, ARFGAP1 inh, SMARCA2 act)
C[C@H]1CN([C@@H](C)CO)C(=O)c2cccc(NS(=O)(=O)c3ccc(Cl)cc3)c2O[C@@H]1CN(C)S(=O)(=O)c1ccccc1	none (no result: ASAP1 GAP inh, ARFGAP1 inh, SMARCA2 act)
C[C@@H]1CN([C@H](C)CO)C(=O)c2cc(NC(=O)CCCN(C)C)ccc2O[C@@H](C)CCCCO[C@@H]1CN(C)C(=O)NC1CCCCC1	none (no result: ASAP1 GAP inh, ARFGAP1 inh, SMARCA2 act)
C[C@H](CO)N1C[C@H](C)[C@H](CN(C)S(=O)(=O)c2ccccc2)Oc2ccc(NC(=O)CCC(F)(F)F)cc2CC1=O	none (no result: ASAP1 GAP inh, ARFGAP1 inh, SMARCA2 act)
CCC(=O)N(C)C[C@@H]1Oc2ncc(-c3ccccc3OC)cc2C(=O)N([C@H](C)CO)C[C@@H]1C	none (no result: ASAP1 GAP inh, ARFGAP1 inh, SMARCA2 act)
Oc1[nH]c(N=C2N=c3ccccc3=N2)c2ccccc12	SMARCA2 act 14 | SMARCA2 conf inactive | VP16 Luc act 37
c1ccc(CSc2ccc(-c3ccc4c(c3)OCO4)nn2)cc1	SMARCA2 act 11 (no result: esBAF inh) | SMARCA2 conf 7.9 | VP16 Luc act inactive
COc1ccc(C(=O)Cc2ccc3c(c2)OCO3)c(O)c1	SMARCA2 act 8.2 (no result: esBAF inh) | SMARCA2 conf inactive | VP16 Luc act 8.9
O=C(c1cc(Cl)ccc1Cl)N1CCOCC1	SMARCA2 act 11 | SMARCA2 conf 8.2 | VP16 Luc act inactive
COc1ccc(NC(=O)c2onc(C)c2Cl)cc1	esBAF inh 45.9, SMARCA2 act 10.4 | SMARCA2 conf inactive | VP16 Luc act 7.0
CCCNC(=O)C[C@H]1C[C@@H]2c3cc(NS(=O)(=O)c4ccccc4)ccc3O[C@@H]2[C@H](CO)O1	none (no result: ASAP1 GAP inh, ARFGAP1 inh, SMARCA2 act)
N#Cc1ccsc1NC(=O)CSc1nnc(-c2ccccc2)o1	SMARCA2 act 19.4 | SMARCA2 conf inactive | VP16 Luc act inactive
O=C(N/N=C1\CCc2ccccc21)c1ccncc1	none (no result: esBAF inh)
COc1cccc(N(CC(=O)N2CCN(C)CC2)S(=O)(=O)c2ccccc2)c1	SMARCA2 act 8.6 | SMARCA2 conf inactive | VP16 Luc act inactive
COc1ccc2nc(N(CCN(C)C)C(=O)c3ccc4ncsc4c3)sc2c1	esBAF inh 81, SMARCA2 act 10 | SMARCA2 conf 13 | VP16 Luc act 9.4
C[C@H]1CN([C@@H](C)CO)C(=O)c2cccc(NC(=O)C3CC3)c2O[C@H]1CN(C)Cc1ccc2c(c1)OCO2	none (no result: ASAP1 GAP inh, ARFGAP1 inh, SMARCA2 act)
O=C(COC(=O)c1ccccc1NCCO)Nc1ccc(S(=O)(=O)NC2=NCCCCC2)cc1	SMARCA2 act 11 | SMARCA2 conf inactive | VP16 Luc act inactive
C[C@@H]1COc2cc(N3CCC[C@H]3CO)ccc2S(=O)(=O)N1	SMARCA2 act 8.0 (no result: esBAF inh) | SMARCA2 conf inactive | VP16 Luc act inactive
CCCC#Cc1cnc2c(c1)C(=O)N([C@@H](C)CO)C[C@H](C)[C@H](CN(C)C(=O)c1ccccc1)O2	none (no result: ASAP1 GAP inh, ARFGAP1 inh, SMARCA2 act)
O=C(NCCc1ccc(F)cc1)c1coc(=O)c(Br)c1	SMARCA2 act 27 | SMARCA2 conf inactive | VP16 Luc act inactive
O=C(N/N=C/c1ccc(-c2ccccc2C(=O)O)o1)c1cccs1	SMARCA2 act 8.6 (no result: esBAF inh) | SMARCA2 conf inactive | VP16 Luc act inactive
CC(=O)Nc1sc(NC(=O)c2ccc([N+](=O)[O-])cc2)nc1-c1cccs1	SMARCA2 act 9.4 (no result: esBAF inh) | SMARCA2 conf inactive | VP16 Luc act inactive
O=C(NCC1OCCc2ccccc21)c1ccc(NC(=O)c2ccc(Cl)cc2Cl)cc1 (stereo not drawn)	SMARCA2 act 9.4 (no result: esBAF inh) | SMARCA2 conf inactive | VP16 Luc act inactive
CCOC(=O)c1ccc(COc2ccc(C(C)C)cc2)o1	SMARCA2 act 10 (no result: esBAF inh) | SMARCA2 conf 13 | VP16 Luc act 14
C[C@@H]1CN([C@@H](C)CO)S(=O)(=O)c2ccc(C3=CCCCC3)cc2O[C@@H]1CN(C)C(=O)Nc1ccc2c(c1)OCO2	none (no result: ASAP1 GAP inh, ARFGAP1 inh, SMARCA2 act)
COc1cc(CNc2cccc(F)c2)cc(Br)c1O	SMARCA2 act 9.2 | SMARCA2 conf inactive | VP16 Luc act inactive
COc1cccc(CC(NC(C)=O)C(=O)NC2CCN(c3c4c(nc5ncnn35)CCC4)CC2)c1 (stereo not drawn)	SMARCA2 act 8.4 (no result: esBAF inh) | SMARCA2 conf inactive | VP16 Luc act inactive
